Measurements as given in ChEMBL document CHEMBL1134340, “GnRH antagonists: a new generation of long acting analogues incorporating p-ureido-phenylalanines at positions 5 and 6” (J Med Chem, 2001).
Where a SMILES comes first, the peptide text is derived from it. [ ]: non-standard residue; d: D form. d(hArg(Et2)) = CCN=C(NCC)NCCCC[C@@H](N)C(=O)O; hArg(Et2) = CCN=C(NCC)NCCCC[C@H](N)C(=O)O; dPhe(4-Cl) = N[C@H](Cc1ccc(Cl)cc1)C(=O)O; d2Nal = N[C@H](Cc1ccc2ccccc2c1)C(=O)O; Lys(iPr) = CC(C)NCCCC[C@H](N)C(=O)O; NMeY = CN[C@@H](Cc1ccc(O)cc1)C(=O)O; d3Pal = N[C@H](Cc1cccnc1)C(=O)O

Assays:
[1] = target: T1, Gonadotropin-releasing hormone receptor (Homo sapiens, UniProt P30968); assay: Antagonism of human GnHR receptor, determined in a reporter gene assay in HEK293 cells; assay type: functional, cell-based
T1 sequence (P30968 whole entry): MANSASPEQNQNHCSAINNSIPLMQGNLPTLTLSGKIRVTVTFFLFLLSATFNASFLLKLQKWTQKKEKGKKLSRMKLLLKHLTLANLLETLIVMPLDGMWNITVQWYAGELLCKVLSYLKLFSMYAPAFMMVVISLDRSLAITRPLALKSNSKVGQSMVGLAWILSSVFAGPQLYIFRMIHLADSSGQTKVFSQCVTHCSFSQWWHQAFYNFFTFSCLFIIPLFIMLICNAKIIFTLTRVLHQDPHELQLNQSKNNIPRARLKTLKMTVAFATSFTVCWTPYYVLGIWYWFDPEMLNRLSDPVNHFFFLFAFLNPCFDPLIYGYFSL
In short: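 HEK293 cells stably expressing cloned human GnRH receptor plus luciferase reporter under LH alpha subunit promoter, plated 24 h before assay. Compound in 1% DMSO added 10 min at 37 °C, then GnRH at 3 nM final; 5 h incubation, luciferase luminescence read. Six concentrations in duplicate; blank-subtracted cps as % of GnRH control; mean of two determinations.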

Rattus norvegicus = species: Rattus norvegicus; assay: Compound was tested for inhibition of Leutenizing hormone release at 72 hours (long duration) in castrated male rat assay; assay type: functional; set-up: concentration or dose not given beside the values
In short: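 Male Sprague-Dawley rats (180-200 g), castrated under ether 10 days earlier, 5 per group. 50 µg/rat given sc in 100 µL 40 mM phosphate buffer with 0.1% BSA and 0.6% DMSO; acyline run as internal standard. Tail blood taken predose and at 24, 48, 72, 96 (sometimes 120) h; plasma LH by RIA. Duration classed by >80% LH inhibition at each time.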

[2] = target: T1, Gonadotropin-releasing hormone receptor; assay: Competitive antagonism of GnRH-induced response in the reporter gene assay; assay type: functional; details: read-out: pA2 (converted)
In short: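 Same HEK293 human GnRH receptor luciferase reporter cells. Seven-point GnRH curve (10 µM to 10 pM final) run in duplicate without or with four to five increasing compound concentrations (10 min preincubation, 37 °C), then 5 h and luminescence. GnRH EC50 at each level by four-parameter logistic fit, giving pA2; mean of two determinations in duplicate.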

IC50 [1] | Kb [2] | Compound | Inhibition (Rattus norvegicus)
10.7 nM |  | CC(=O)Nc1ccc(C[C@@H](NC(=O)[C@H](Cc2ccc(NC(=O)c3cc(=O)[nH]c(=O)[nH]3)cc2)NC(=O)[C@H](CO)NC(=O)[C@@H](Cc2cccnc2)NC(=O)[C@@H](Cc2ccc(Cl)cc2)NC(=O)[C@@H](Cc2ccc3ccccc3c2)NC(C)=O)C(=O)N[C@@H](CC(C)C)C(=O)N[C@@H](CCCCNC(C)C)C(=O)N2CCC[C@H]2C(=O)N[C@H](C)C(N)=O)cc1 | 
 |  | CC(=O)NCc1ccc(C[C@@H](NC(=O)[C@H](Cc2ccc(NC(=O)[C@@H]3CC(=O)NC(=O)N3)cc2)NC(=O)[C@H](CO)NC(=O)[C@@H](Cc2cccnc2)NC(=O)[C@@H](Cc2ccc(Cl)cc2)NC(=O)[C@@H](Cc2ccc3ccccc3c2)NC(C)=O)C(=O)N[C@@H](CC(C)C)C(=O)N[C@@H](CCCCNC(C)C)C(=O)N2CCC[C@H]2C(=O)N[C@H](C)C(N)=O)cc1 [listing 1 of 2 here] | >80%
 |  | CC(=O)Nc1ccc(C[C@@H](NC(=O)[C@H](Cc2ccc(CNC(=O)[C@@H]3CC(=O)NC(=O)N3)cc2)NC(=O)[C@H](CO)NC(=O)[C@@H](Cc2cccnc2)NC(=O)[C@@H](Cc2ccc(Cl)cc2)NC(=O)[C@@H](Cc2ccc3ccccc3c2)NC(C)=O)C(=O)N[C@@H](CC(C)C)C(=O)N[C@@H](CCCCNC(C)C)C(=O)N2CCC[C@H]2C(=O)N[C@H](C)C(N)=O)cc1 [listing 1 of 2 here] | >80%
7 nM | 1.58 nM | CC(=O)NCc1ccc(C[C@@H](NC(=O)[C@H](Cc2ccc(NC(=O)[C@H]3CC(=O)NC(=O)N3)cc2)NC(=O)[C@H](CO)NC(=O)[C@@H](Cc2cccnc2)NC(=O)[C@@H](Cc2ccc(Cl)cc2)NC(=O)[C@@H](Cc2ccc3ccccc3c2)NC(C)=O)C(=O)N[C@@H](CC(C)C)C(=O)N[C@@H](CCCCNC(C)C)C(=O)N2CCC[C@H]2C(=O)N[C@H](C)C(N)=O)cc1 [listing 1 of 2 here] | 
13 nM |  | CC(=O)N[C@H](Cc1ccc2ccccc2c1)C(=O)N[C@H](Cc1ccc(Cl)cc1)C(=O)N[C@H](Cc1cccnc1)C(=O)N[C@@H](CO)C(=O)N[C@@H](Cc1ccc(NC(=O)[C@@H]2CC(=O)NC(=O)N2)cc1)C(=O)N[C@H](Cc1ccc2ccccc2c1)C(=O)N[C@@H](CC(C)C)C(=O)N[C@@H](CCCCNC(C)C)C(=O)N1CCC[C@H]1C(=O)N[C@H](C)C(N)=O | 
 |  | CC(=O)N[C@H](Cc1ccc2ccccc2c1)C(=O)N[C@H](Cc1ccc(Cl)cc1)C(=O)N[C@H](Cc1cccnc1)C(=O)N[C@@H](CO)C(=O)N[C@@H](Cc1ccc(NC(=O)[C@@H]2CC(=O)NC(=O)N2)cc1)C(=O)N[C@H](Cc1ccc(NC(N)=O)cc1)C(=O)N[C@@H](CC(C)C)C(=O)N[C@@H](CCCCNC(C)C)C(=O)N1CCC[C@H]1C(=O)N[C@@H](C)CO | >80%
2.8 nM | 2 nM | CC(=O)N[C@H](Cc1ccc2ccccc2c1)C(=O)N[C@H](Cc1ccc(Cl)cc1)C(=O)N[C@H](Cc1cccnc1)C(=O)N[C@@H](CO)C(=O)N[C@@H](Cc1ccc(NC(=O)[C@@H]2CC(=O)NC(=O)N2)cc1)C(=O)N[C@H](Cc1cccnc1)C(=O)N[C@@H](CC(C)C)C(=O)N[C@@H](CCCCNC(C)C)C(=O)N1CCC[C@H]1C(=O)N[C@H](C)C(N)=O | 
 |  | CC(=O)N[C@H](Cc1ccc2ccccc2c1)C(=O)N[C@H](Cc1ccc(Cl)cc1)C(=O)N[C@H](Cc1cccnc1)C(=O)N[C@@H](CO)C(=O)N[C@@H](Cc1ccc(NC(=O)[C@@H]2CC(=O)NC(=O)N2)cc1)C(=O)N[C@H](CCCNC(N)=O)C(=O)N[C@@H](CC(C)C)C(=O)N[C@@H](CCCCNC(C)C)C(=O)N1CCC[C@H]1C(=O)N[C@H](C)C(N)=O [listing 1 of 2 here] | >80%
 |  | CC(=O)NCc1ccc(C[C@@H](NC(=O)[C@H](Cc2ccc(NC(=O)[C@H]3CC(=O)NC(=O)N3)cc2)NC(=O)[C@H](CO)NC(=O)[C@@H](Cc2cccnc2)NC(=O)[C@@H](Cc2ccc(Cl)cc2)NC(=O)[C@@H](Cc2ccc3ccccc3c2)NC(C)=O)C(=O)N[C@@H](CC(C)C)C(=O)N[C@@H](CCCCNC(C)C)C(=O)N2CCC[C@H]2C(=O)N[C@H](C)C(N)=O)cc1 [listing 2 of 2 here] | >80%
6.4 nM | 0.631 nM | CC(=O)Nc1ccc(C[C@H](NC(=O)[C@H](CO)NC(=O)[C@@H](Cc2cccnc2)NC(=O)[C@@H](Cc2ccc(Cl)cc2)NC(=O)[C@@H](Cc2ccc3ccccc3c2)NC(C)=O)C(=O)N[C@H](Cc2ccc(CNC(N)=O)cc2)C(=O)N[C@@H](CC(C)C)C(=O)N[C@@H](CCCCNC(C)C)C(=O)N2CCC[C@H]2C(=O)N[C@H](C)C(N)=O)cc1 | 
7.9 nM | 0.794 nM | CNC(=O)NCc1ccc(C[C@@H](NC(=O)[C@H](Cc2ccc(NC(=O)[C@@H]3CC(=O)NC(=O)N3)cc2)NC(=O)[C@H](CO)NC(=O)[C@@H](Cc2cccnc2)NC(=O)[C@@H](Cc2ccc(Cl)cc2)NC(=O)[C@@H](Cc2ccc3ccccc3c2)NC(C)=O)C(=O)N[C@@H](CC(C)C)C(=O)N[C@@H](CCCCNC(C)C)C(=O)N2CCC[C@H]2C(=O)N[C@H](C)C(N)=O)cc1 | 
5.6 nM | 1.26 nM | CC(=O)N[C@H](Cc1ccc2ccccc2c1)C(=O)N[C@H](Cc1ccc(Cl)cc1)C(=O)N[C@H](Cc1cccnc1)C(=O)N[C@@H](CO)C(=O)N[C@@H](Cc1ccc(NC(=O)[C@@H]2CC(=O)NC(=O)N2)cc1)C(=O)N[C@H](Cc1ccc(CNC(N)=O)cc1)C(=O)N[C@@H](CC(C)C)C(=O)N[C@@H](CCCCNC(C)C)C(=O)N1CCC[C@H]1C(=O)N[C@H](C)C(N)=O | 
8.8 nM | 0.631 nM | CCNC(=O)[C@@H]1CCCN1C(=O)[C@H](CCCCNC(C)C)NC(=O)[C@H](CC(C)C)NC(=O)[C@@H](Cc1ccc(CNC(N)=O)cc1)NC(=O)[C@H](Cc1ccc(NC(=O)[C@@H]2CC(=O)NC(=O)N2)cc1)NC(=O)[C@H](CO)NC(=O)[C@@H](Cc1cccnc1)NC(=O)[C@@H](Cc1ccc(Cl)cc1)NC(=O)[C@@H](Cc1ccc2ccccc2c1)NC(C)=O | 
3.5 nM | 0.794 nM | CC(=O)N[C@H](Cc1ccc2ccccc2c1)C(=O)N[C@H](Cc1ccc(Cl)cc1)C(=O)N[C@H](Cc1cccnc1)C(=O)N[C@@H](CO)C(=O)N(C)[C@@H](Cc1ccc(O)cc1)C(=O)N[C@H](CC(N)=O)C(=O)N[C@@H](CC(C)C)C(=O)N[C@@H](CCCCNC(C)C)C(=O)N1CCC[C@H]1C(=O)N[C@H](C)C(N)=O [ABARELIX] (Ac-[d2Nal][dPhe(4-Cl)][d3Pal]S[NMeY][dN]L[Lys(iPr)]P[dA]-NH2) | 
10.8 nM | 1 nM | CC(=O)N[C@H](Cc1ccc2ccccc2c1)C(=O)N[C@H](Cc1ccc(Cl)cc1)C(=O)N[C@H](Cc1cccnc1)C(=O)N[C@@H](CO)C(=O)N[C@@H](Cc1ccc(NC(=O)[C@@H]2CC(=O)NC(=O)N2)cc1)C(=O)N[C@H](Cc1ccc(NC(=O)[C@@H]2CC(=O)NC(=O)N2)cc1)C(=O)N[C@@H](CC(C)C)C(=O)N[C@@H](CCCCNC(C)C)C(=O)N1CCC[C@H]1C(=O)N[C@H](C)C(N)=O | 
7.9 nM | 0.316 nM | CC(=O)Nc1ccc(C[C@@H](NC(=O)[C@H](Cc2ccc(CNC(=O)[C@@H]3CC(=O)NC(=O)N3)cc2)NC(=O)[C@H](CO)NC(=O)[C@@H](Cc2cccnc2)NC(=O)[C@@H](Cc2ccc(Cl)cc2)NC(=O)[C@@H](Cc2ccc3ccccc3c2)NC(C)=O)C(=O)N[C@@H](CC(C)C)C(=O)N[C@@H](CCCCNC(C)C)C(=O)N2CCC[C@H]2C(=O)N[C@H](C)C(N)=O)cc1 [listing 2 of 2 here] | 
9.5 nM | 1 nM | CC(=O)NCc1ccc(C[C@@H](NC(=O)[C@H](Cc2ccc(NC(=O)[C@@H]3CC(=O)NC(=O)N3)cc2)NC(=O)[C@H](CO)NC(=O)[C@@H](Cc2cccnc2)NC(=O)[C@@H](Cc2ccc(Cl)cc2)NC(=O)[C@@H](Cc2ccc3ccccc3c2)NC(C)=O)C(=O)N[C@@H](CC(C)C)C(=O)N[C@@H](CCCCNC(C)C)C(=O)N2CCC[C@H]2C(=O)N[C@H](C)C(N)=O)cc1 [listing 2 of 2 here] | 
7.7 nM |  | CC(=O)N[C@H](Cc1ccc2ccccc2c1)C(=O)N[C@H](Cc1ccc(Cl)cc1)C(=O)N[C@H](Cc1cccnc1)C(=O)N[C@@H](CO)C(=O)N[C@@H](Cc1ccc(NC(=O)[C@H]2CC(=O)NC(=O)N2)cc1)C(=O)N[C@H](Cc1ccc(CNC(N)=O)cc1)C(=O)N[C@@H](CC(C)C)C(=O)N[C@@H](CCCCNC(C)C)C(=O)N1CCC[C@H]1C(=O)N[C@H](C)C(N)=O | 
3.6 nM | 0.501 nM | CCN=C(NCC)NCCCC[C@H](NC(=O)[C@H](CC(C)C)NC(=O)[C@@H](CCCCNC(=NCC)NCC)NC(=O)[C@H](Cc1ccc(O)cc1)NC(=O)[C@H](CO)NC(=O)[C@@H](Cc1cccnc1)NC(=O)[C@@H](Cc1ccc(Cl)cc1)NC(=O)[C@@H](Cc1ccc2ccccc2c1)NC(C)=O)C(=O)N1CCC[C@H]1C(=O)N[C@H](C)C(N)=O [GANIRELIX ACETATE] (Ac-[d2Nal][dPhe(4-Cl)][d3Pal]SY[d(hArg(Et2))]L[hArg(Et2)]P[dA]-NH2) | 
5.8 nM | 0.794 nM | CC(=O)N[C@H](Cc1ccc2ccccc2c1)C(=O)N[C@H](Cc1ccc(Cl)cc1)C(=O)N[C@H](Cc1cccnc1)C(=O)N[C@@H](CO)C(=O)N[C@@H](Cc1ccc(NC(=O)[C@@H]2CC(=O)NC(=O)N2)cc1)C(=O)N[C@H](CCCNC(N)=O)C(=O)N[C@@H](CC(C)C)C(=O)N[C@@H](CCCCNC(C)C)C(=O)N1CCC[C@H]1C(=O)N[C@H](C)C(N)=O [listing 2 of 2 here] | 
